The text below walks through data of ChEMBL document CHEMBL3124927, “New C(4)- and C(1)-derivatives of furo[3,4-c]pyridine-3-ones and related compounds: evidence for site-specific inhibition of the constitutive proteasome and its immunoisoform” (Bioorg Med Chem Lett, 2014).

Structures are written as SMILES. The source made the active and inactive calls. The calls are words filed in the database; no cut-off is given here.

Assay [1] can be described thus: Inhibition of 20s constitutive proteasome beta 5 subunit chymotrypsin-like activity in rabbit erythrocytes using Suc-LLVY-AMC as substrate incubated for 15 mins prior to substrate addition measured after 45 mins by fluorescence assay. It counts as cell-based, Oryctolagus cuniculus. Put shortly:
(§1)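 Purified rabbit erythrocyte constitutive 20S fraction, 0.27 nM enzyme, pre-incubated 15 min with or without inhibitor before substrate addition. Buffer pH 7.5: 20 mM Tris, 1 mM DTT, 10% glycerol, 0.02% (w/v) SDS. Fluorescence read-out. IC50 is from a percent inhibition versus concentration plot, fitted with a Hill-type equation.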

The nature of assay [2]: Inhibition of 20s constitutive proteasome beta 2 subunit trypsin-like activity in rabbit erythrocytes using Boc-LRR-AMC as substrate incubated for 15 mins prior to substrate addition measured after 45 mins by fluorescence assay. Type of assay: cell-based, Oryctolagus cuniculus. An outline of the steps: (§2)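 Purified rabbit erythrocyte constitutive 20S fraction, 0.27 nM enzyme, pre-incubated 15 min with or without inhibitor, then Boc-LRR-AMC added. Buffer at pH 7.5. Fluorescence read-out. IC50 is from a plot of percent inhibition against inhibitor concentration, Hill-equation fit.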

The nature of assay [3]: Inhibition of 20s constitutive proteasome beta 1 subunit caspase-like activity in rabbit erythrocytes using Z-LLE-betaNA as substrate incubated for 15 mins prior to substrate addition measured after 45 mins by fluorescence assay. Type of assay: cell-based, Oryctolagus cuniculus. An outline of the steps:
as §1

Assay [4] addresses T1, Calpain-1 catalytic subunit (Homo sapiens) (UniProt P07384).
T1 sequence (whole entry): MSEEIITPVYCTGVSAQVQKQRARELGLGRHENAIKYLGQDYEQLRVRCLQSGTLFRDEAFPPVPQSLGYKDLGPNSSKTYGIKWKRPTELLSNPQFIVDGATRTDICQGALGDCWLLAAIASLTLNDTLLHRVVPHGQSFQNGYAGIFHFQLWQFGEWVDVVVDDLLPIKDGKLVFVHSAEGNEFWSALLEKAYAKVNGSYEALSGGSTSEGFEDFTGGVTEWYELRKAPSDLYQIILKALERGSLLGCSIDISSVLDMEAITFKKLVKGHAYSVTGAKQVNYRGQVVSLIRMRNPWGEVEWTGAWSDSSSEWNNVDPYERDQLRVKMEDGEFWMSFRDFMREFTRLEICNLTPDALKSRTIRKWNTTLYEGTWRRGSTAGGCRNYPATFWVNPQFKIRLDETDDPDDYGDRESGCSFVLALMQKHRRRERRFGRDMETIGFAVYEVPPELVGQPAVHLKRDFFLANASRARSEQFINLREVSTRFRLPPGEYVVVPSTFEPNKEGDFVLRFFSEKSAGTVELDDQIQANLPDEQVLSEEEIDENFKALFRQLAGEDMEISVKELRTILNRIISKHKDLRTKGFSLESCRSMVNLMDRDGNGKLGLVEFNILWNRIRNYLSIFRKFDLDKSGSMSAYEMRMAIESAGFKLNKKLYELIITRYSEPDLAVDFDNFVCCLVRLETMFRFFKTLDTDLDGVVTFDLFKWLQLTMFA
Kind of assay: Inhibition of human calpain-1 using Suc-LLVY-AMC as substrate by fluorescence assay. An outline of the steps: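 Human calpain I fraction, Suc-LLVY-AMC substrate, at 25 °C in 50 mM Tris, 10 mM DTT with CaCl2, pH 7.2. Fluorescence read-out. IC50 is from percent inhibition versus inhibitor concentration.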

Assay [5] concerns the target Cathepsin B (Homo sapiens) (UniProt P07858). The experiment in a line: Inhibition of human cathepsin B using Z-RR-AMC as substrate by fluorescence assay. An outline of the steps:
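Human cathepsin B fraction, Z-RR-AMC substrate, at 37 °C in 352 mM KH2PO4, 48 mM Na2HPO4, 1 mM EDTA, 1 mM DTT, pH 6. Fluorescence read-out. IC50 is from percent inhibition versus inhibitor concentration.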

The species entered for assay [6] is Oryctolagus cuniculus. Kind of assay: Inhibition of 20s constitutive proteasome beta 2 subunit trypsin-like activity in rabbit erythrocytes using Boc-LRR-AMC as substrate at 100 uM incubated for 15 mins prior to substrate addition measured after 45 mins by fluorescence assay relative to control. It counts as cell-based. An outline of the steps: as §2
The species entered for assay [7] is Oryctolagus cuniculus. Kind of assay: Inhibition of 20s constitutive proteasome beta 5 subunit chymotrypsin-like activity in rabbit erythrocytes using Suc-LLVY-AMC as substrate at 100 uM incubated for 15 mins prior to substrate addition measured after 45 mins by fluorescence assay relative to control. It counts as cell-based. An outline of the steps: as §1

In the case of `C=C1c2c(ncn(CC(O)COc3ccccc3)c2=O)OC1(C)C` (stereo unspecified), the half-maximal inhibitory concentration (IC50) result in assay [1], in assay [2] and in assay [3] was “Not Active” each time.
`CC(N)C1=C(c2ccccc2)C(C)(C)OC1=O` (stereo unspecified): the IC50 entry in assay [1], in assay [2] and in assay [3] was “Not Active” each time. Further, the inhibition entry in assay [4] and in assay [5] was “inactive” in each case.
With `O=C1OC2(CCCCC2)c2ccnc(O)c21`, the results for the 50% inhibitory concentration (IC50) result in assay [1], in assay [2] and in assay [3] (read-out: IC50) were “Not Active”, “Not Active” and 27.8 µM, respectively. Also, the inhibition result in assay [4] and in assay [5] was “inactive” each time.
`C=C1c2c(ncn(-c3ccc(Br)cc3)c2=O)OC1(C)C`: the IC50 result in assay [1] and in assay [3] was “Not Active” in each case. In the assay filed under Oryctolagus cuniculus [6], the inhibition (commonly the relative decrease from the control value, in per cent) came out at 29%.
`O=c1c2c(-c3ccc(Cl)cc3)csc2ncn1CCc1ccc(Cl)cc1`: the half-inhibitory concentration (IC50) result in assay [1] and in assay [3] was “Not Active” in each case. In the assay listed under Oryctolagus cuniculus [6], the inhibition is 52%.
On to `O=c1c2c(-c3ccc(Cl)cc3)csc2ncn1CCc1ccccc1`, for which the half-maximal inhibitory concentration (IC50) entry in assay [1] and in assay [3] was “Not Active” in each case. For the same compound, the inhibition in the assay filed under Oryctolagus cuniculus [6] came to 48%.
In the case of `CC1(C)OC(=O)c2c1ccnc2NCC(O)COc1ccc(F)cc1` (stereo unspecified), the half-inhibitory concentration (IC50) result in assay [2] and in assay [3] was “Not Active” in each case. For the same compound, the inhibition in the assay filed under Oryctolagus cuniculus [7] was found to be 29%. Further, the inhibition entry in assay [4] and in assay [5] was “inactive” in each case.
On to `C=C1c2c(ncn(CCCN3CCOCC3)c2=O)OC1(C)C`, for which the IC50 result in assay [1] and in assay [3] was “Not Active” in each case. In the assay filed under Oryctolagus cuniculus [6], this compound showed an inhibition of 48%.
`CC1(C)OC(=O)C(C(N)=S)=C1c1ccccc1`: the IC50 result in assay [1], in assay [2] and in assay [3] was “Not Active” throughout. Further, the inhibition result in assay [4] and in assay [5] was “inactive” throughout.
In the case of `Cc1sc2ncn(CCCN3CCOCC3)c(=O)c2c1C`, the 50% inhibitory concentration (IC50) entry in assay [1] and in assay [3] was “Not Active” in each case. In the assay listed under Oryctolagus cuniculus [6], the inhibition was 53%.
Take `Cc1ccc(CCn2cnc3sc(C)c(C)c3c2=O)cc1`: the IC50 result in assay [1], in assay [2] and in assay [3] was “Not Active” each time.
With `C=C1c2c(nc[nH]c2=O)OC1(C)C`, the IC50 (as a rule, the point on the concentration scale where inhibition reaches its midpoint) was “Not Active” in assay [1], 59 µM in assay [2] (read-out: IC50) and “Not Active” in assay [3].
Regarding `Cc1sc2ncn(CCc3ccc(Cl)cc3)c(=O)c2c1C`, the 50% inhibitory concentration (IC50) entry in assay [1] was “Not Active”; in assay [2] (read-out: IC50) it was 56 µM; in assay [3], “Not Active”.
`C=C1c2c(ncn(CCCn3ccnc3)c2=O)OC1(C)C`: the IC50 result was “Not Active” in assay [1] and 47 µM in assay [3] (read-out: IC50). In addition, the inhibition in the assay listed under Oryctolagus cuniculus [6] turned out to be 56%.
Take `Nc1nccc2c1C(=O)OC21CCCCC1`: the IC50 entry in assay [1] was “Not Active”; in assay [2], “Not Active”; in assay [3] (read-out: IC50) it was 8.4 µM. Further, the inhibition entry in assay [4] and in assay [5] was “inactive” each time.
For the compound `CC1(C)OC(=O)c2c1ccnc2N`, the IC50 entry was “Not Active” in assay [1] and 7.9 µM in assay [3] (read-out: IC50). For the same compound, the inhibition result in assay [4] and in assay [5] was “inactive” each time. Also, the inhibition in the assay filed under Oryctolagus cuniculus [6] was 35%.
Regarding `Cc1ccc(OCC(O)CNc2nccc3c2C(=O)OC3(C)C)cc1` (stereo unspecified), the half-maximal inhibitory concentration (IC50) in assay [2] (read-out: IC50) is 60.8 µM; in assay [3], “Not Active”. Also, the inhibition in the assay filed under Oryctolagus cuniculus [7] worked out at 36.5%. Moreover, the inhibition entry in assay [4] and in assay [5] was “inactive” in each case.
Turning to `CCOC(=O)C1=C(/C=C/N(C)C)C(C)(C)OC1=O`, the 50% inhibitory concentration (IC50) result in assay [1], in assay [2] and in assay [3] was “Not Active” in each case. Besides, the inhibition result in assay [4] and in assay [5] was “inactive” throughout.
For the compound `CC12CCCC=C1c1c(nc[nH]c1=O)O2` (stereo unspecified), the IC50 result in assay [1], in assay [2] and in assay [3] was “Not Active” in each case.
`Cc1nccc2c1C(=O)OC21CCCCC1`: the IC50 result in assay [1] was “Not Active”; in assay [2], “Not Active”; in assay [3] (read-out: IC50), 16.1 µM. Moreover, the inhibition result in assay [4] and in assay [5] was “inactive” in each case.
`C=C1c2c(ncn(CC(O)CN3CCOCC3)c2=O)OC1(C)C` (stereo unspecified): the IC50 entry in assay [2] and in assay [3] was “Not Active” each time. This compound came in with an inhibition in the assay filed under Oryctolagus cuniculus [7] of 33%.
Turning to `Cc1cc(=O)oc2cc[nH]c(=O)c12`, the half-maximal inhibitory concentration (IC50) is 29.4 µM in assay [1] (read-out: IC50), 8.7 µM in assay [2] (read-out: IC50) and “Not Active” in assay [3]. For the same compound, the inhibition result in assay [4] and in assay [5] was “inactive” each time.
For the compound `Cc1sc2ncn(CCc3ccccc3)c(=O)c2c1C`, the IC50 result in assay [1] and in assay [3] was “Not Active” each time. Also, the inhibition in the assay listed under Oryctolagus cuniculus [6] turned out to be 42%.
`C=C1c2c(ncn(C)c2=O)OC12CCCCC2`: the 50% inhibitory concentration (IC50) result in assay [2] and in assay [3] was “Not Active” each time. In addition, the inhibition in the assay listed under Oryctolagus cuniculus [7] is 30%.
Take `CC1(C)OC(=O)c2c1ccnc2O`: the half-maximal inhibitory concentration (IC50) result was “Not Active” in assay [1], “Not Active” in assay [2] and 16.7 µM in assay [3] (read-out: IC50). Moreover, the inhibition entry in assay [4] and in assay [5] was “inactive” throughout.
In the case of `C[C@@]12OC(=O)[C@]1([C@@H](O)[C@@H]1C=CCCC1)NC(=O)[C@@H]2CCCl` [MARIZOMIB], the 50% inhibitory concentration (IC50) amounted to 0.0026 µM in assay [1] (read-out: IC50), 0.021 µM in assay [2] (read-out: IC50) and 0.46 µM in assay [3] (read-out: IC50).
In the case of `CC1(C)OC(=O)c2c1ccnc2NCC(O)COc1ccc(Cl)cc1` (stereo unspecified), the IC50 in assay [2] (read-out: IC50) is 48.1 µM; in assay [3], “Not Active”. The inhibition in the assay filed under Oryctolagus cuniculus [7] was determined as 63%. In addition, the inhibition entry in assay [4] and in assay [5] was “inactive” in each case.
Consider `CC1(C)OC(=O)C(C(N)=O)=C1/C=C/c1ccccc1`, for which the IC50 entry in assay [1], in assay [2] and in assay [3] was “Not Active” each time. Moreover, the inhibition result in assay [4] and in assay [5] was “inactive” in each case.
`Cc1nccc2c1C(=O)OC2(C)C`: the half-maximal inhibitory concentration (IC50) entry is “Not Active” in assay [1], 88 µM in assay [2] (read-out: IC50) and “Not Active” in assay [3]. In addition, the inhibition entry in assay [4] and in assay [5] was “inactive” each time.
As for `C=C1c2c(nc[nH]c2=O)OC1(C)c1ccccc1` (stereo unspecified), the concentration for half-maximal inhibition (IC50) result in assay [1], in assay [2] and in assay [3] was “Not Active” each time.
With `C=C1c2c(ncn(CCO)c2=O)OC1(C)C`, the IC50 entry in assay [1], in assay [2] and in assay [3] was “Not Active” each time.
Regarding `CC1(C)OC(=O)c2c1ccnc2NCC(O)COc1ccccc1` (stereo unspecified), the values for the half-inhibitory concentration (IC50) result in assay [1], in assay [2] and in assay [3] (read-out: IC50) were “Not Active”, “Not Active” and 48.1 µM, respectively. The inhibition entry in assay [4] and in assay [5] was “inactive” in each case.
As for `O=c1[nH]ccc2c1c(=O)oc1ccccc12`, the IC50 entry in assay [1], in assay [2] and in assay [3] was “Not Active” throughout. In addition, the inhibition result in assay [4] and in assay [5] was “inactive” each time.
